Activity calls are given as the source filed them. The rule behind the calls is not given here.
Assays:
[1] = biological target: T1, Proteasome Macropain subunit MB1 (Homo sapiens, UniProt P28074); test: Inhibition of chymotrypsin-like activity of human 20S proteasome beta 5 subunit using Suc-LLVY-AMC as substrate after 60 mins by fluorescence assay
T1 sequence (P28074 whole entry): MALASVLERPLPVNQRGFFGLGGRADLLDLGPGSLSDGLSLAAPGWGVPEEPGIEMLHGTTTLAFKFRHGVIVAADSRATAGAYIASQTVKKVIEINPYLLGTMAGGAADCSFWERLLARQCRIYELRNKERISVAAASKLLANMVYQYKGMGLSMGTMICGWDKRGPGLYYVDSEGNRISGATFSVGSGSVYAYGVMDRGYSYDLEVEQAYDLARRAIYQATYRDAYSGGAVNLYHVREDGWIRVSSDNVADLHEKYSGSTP

[2] = biological target: T2, Proteasome subunit beta type-8 (Homo sapiens) (UniProt P28062); test: Inhibition of chymotrypsin-like activity of human 20S immunoproteasome beta 5 subunit using […] at 0.3 uM incubated for 5 mins prior to […] measured after 1 hr by ELISA
T2 sequence (whole entry): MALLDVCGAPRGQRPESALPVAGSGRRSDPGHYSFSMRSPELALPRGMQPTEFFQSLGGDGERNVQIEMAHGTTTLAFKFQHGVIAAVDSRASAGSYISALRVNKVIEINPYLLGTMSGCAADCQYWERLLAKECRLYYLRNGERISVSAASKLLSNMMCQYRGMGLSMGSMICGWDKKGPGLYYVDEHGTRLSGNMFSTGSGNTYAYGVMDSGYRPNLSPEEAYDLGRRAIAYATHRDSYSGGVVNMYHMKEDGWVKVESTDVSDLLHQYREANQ

[3] = biological target: T3, Proteasome Macropain subunit MB1 (Homo sapiens) (UniProt P28074); test: Inhibition of chymotrypsin-like activity of human constitutive 20S proteasome beta 5 subunit using […] at 0.3 uM incubated for 5 mins prior to […] measured after 1 hr by ELISA
T3 sequence (whole entry): T1 sequence (P28074 whole entry)

[4] = Half life in TEAA buffer at pH 7.4 by HPLC analysis; type: physicochemical
In short: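 Compound incubated in 0.1 M triethylammonium acetate (TEAA) buffer, pH 7.4, at 37 °C. The time course was recorded by HPLC, and the half-life (t1/2) was determined from that time course.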

[5] = biological target: T2, Proteasome subunit beta type-8 (Homo sapiens); test: Inhibition of chymotrypsin-like activity of human 20S immunoproteasome beta 5 subunit using […] at 2.5 uM incubated for 5 mins prior to […] measured after 1 hr by ELISA
[6] = biological target: T3, Proteasome Macropain subunit MB1 (Homo sapiens); conditions: 2.5 uM
HCT-116 [7] = test: Induction of apoptosis in human HCT116 cells assessed as induction of PARP cleavage by Western blotting analysis; type: functional, cell-based
In short: (§1)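 Cell extracts were immunoblotted for p53, read as a cellular marker of proteasome blockade, and for cleaved PARP, read as an apoptosis marker.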

HCT-116 [8] = test: Inhibition of proteasome in human HCT116 cells assessed as accumulation of p53 by Western blotting analysis; type: cell-based; in short: as §1
HCT-116 [9] = test: Cell cycle arrest in human HCT116 cells assessed as accumulation at G2/M phase after 24 hrs by propidium iodide staining-based flow cytometric analysis; type: functional
HCT-116 [10] = test: Cytotoxicity against human HCT116 cells after 72 hrs by CCK-8 assay; type: functional, cell-based; conditions: HCT-116, 72 h
[11] = biological target: T3, Proteasome Macropain subunit MB1 (Homo sapiens); test: Reversible inhibition of chymotrypsin-like activity of human 20S proteasome beta 5 subunit using Suc-LLVY-AMC as substrate incubated for 12 hrs prior to substrate addition followed by compound wash out measured after 1 hr by dialysis method
[12] = biological target: T3, Proteasome Macropain subunit MB1 (Homo sapiens); test: Irreversible inhibition of chymotrypsin-like activity of human 20S proteasome beta 5 subunit using Suc-LLVY-AMC as substrate incubated for 12 hrs prior to substrate addition followed by compound wash out measured after 1 hr by dialysis method

`C=C[C@H](C[C@@H]1C[C@@H]1NC(=O)[C@@H]1OC(=O)[C@H]1[C@@H](C)CC)NC(=O)[C@@H](C)NC(=O)OCc1ccccc1` gave an IC50 [1] of 57 nM.

In the case of `CC[C@H](C)[C@@H]1C(=O)O[C@H]1C(=O)N[C@H]1C[C@H]1C[C@H](NC(=O)[C@H](C)N)C(=O)O` [BELACTOSIN A], the inhibition [2] is reported as “Active”, the inhibition [3] is reported as “Active” and the IC50 [1] is reported as 1440 nM.

Work on `CC[C@H](C[C@@H]1C[C@@H]1NC(=O)[C@@H]1OC(=O)[C@H]1[C@@H](C)CC)NC(=O)[C@H](C)NC(=O)OCc1ccccc1` yielded an IC50 [1] of 38 nM.

`C=C[C@H](C[C@@H]1C[C@@H]1NC(=O)[C@@H]1OC(=O)[C@H]1[C@@H](C)CC)NC(=O)[C@H](CC(C)C)NC(=O)OCc1ccccc1` gave an IC50 [1] of 47 nM.

Work on `C=C[C@H](C[C@@H]1C[C@@H]1NC(=O)[C@@H]1OC(=O)[C@H]1[C@@H](C)CC)NC(=O)[C@H](C)NC(=O)c1ccccc1` yielded an IC50 [1] of 79 nM.

Compound `C[C@@]12OC(=O)[C@]1([C@@H](O)[C@@H]1C=CCCC1)NC(=O)[C@@H]2CCCl` [MARIZOMIB] has a half-life [4] of 56 min.

In the case of `CC(=O)N[C@@H](CSC(=O)[C@]1([C@@H](O)C(C)C)NC(=O)[C@H](C)[C@@H]1O)C(=O)O`, the inhibition [5] is reported as “Active” and the inhibition [6] is reported as “Active”.

Compound `C=C[C@H](C[C@@H]1C[C@@H]1NC(=O)[C@@H]1OC(=O)[C@H]1[C@@H](C)CC)NC(=O)C(C)(C)C` has an IC50 [1] of 210 nM.

With `CC(C)[C@H](O)[C@@]12NC(=O)[C@H](C)[C@@H]1OC2=O` [OMURALIDE] the half-life [4] was 13 min.

In the case of `CC[C@H](C)[C@@H]1C(=O)O[C@H]1C(=O)N[C@H]1C[C@H]1C[C@@H](CCc1ccccc1)NC(=O)[C@H](C)NC(=O)c1ccc2ccccc2c1`, the Activity (HCT-116 [7]) is reported as “Active”, the “p53 accumulation (active/inactive)” value (HCT-116 [8]) is reported as “Active” and the Activity (HCT-116 [9]) is reported as “Active”. For the same compound, the IC50 (HCT-116 [10]) was 790 nM and the IC50 [1] was 10 nM.

`C=C[C@H](C[C@@H]1C[C@@H]1NC(=O)[C@@H]1OC(=O)[C@H]1[C@@H](C)CC)NC(=O)C(C)C` showed an IC50 [1] of 230 nM.

For `C=C[C@H](C[C@@H]1C[C@@H]1NC(=O)[C@@H]1OC(=O)[C@H]1[C@@H](C)CC)NC(=O)c1ccc2ccccc2c1`, the Activity (HCT-116 [7]) was “Active”, the “p53 accumulation (active/inactive)” value (HCT-116 [8]) was “Active” and the Activity (HCT-116 [9]) was “Active”. The IC50 (HCT-116 [10]) was 11200 nM and the IC50 [1] was 60 nM.

In the case of `C=C[C@H](C[C@@H]1C[C@@H]1NC(=O)[C@@H]1OC(=O)[C@H]1[C@@H](C)CC)NC(=O)[C@H](Cc1ccccc1)NC(=O)OCc1ccccc1`, the Activity (HCT-116 [7]) is reported as “Active”, the “p53 accumulation (active/inactive)” value (HCT-116 [8]) is reported as “Active” and the Activity (HCT-116 [9]) is reported as “Active”. It also gave an IC50 (HCT-116 [10]) of 4160 nM and an IC50 [1] of 30 nM.

Compound `C=C[C@H](C[C@@H]1C[C@@H]1NC(=O)[C@@H]1OC(=O)[C@H]1[C@@H](C)CC)NC(=O)[C@H](C)NC(=O)OC(C)(C)C` has an IC50 [1] of 77 nM.

For `C=C[C@H](C[C@@H]1C[C@@H]1NC(=O)[C@@H]1OC(=O)[C@H]1[C@@H](C)CC)NC(=O)[C@H](C)NC(=O)c1ccc2ccccc2c1`, the Activity (HCT-116 [7]) was “Active”, the “p53 accumulation (active/inactive)” value (HCT-116 [8]) was “Active” and the Activity (HCT-116 [9]) was “Active”. The IC50 (HCT-116 [10]) was 2610 nM and the IC50 [1] was 25 nM.

Compound `CC[C@H](C)[C@@H]1C(=O)O[C@H]1C(=O)N[C@H]1C[C@H]1C[C@@H](Cc1cccc2ccccc12)NC(=O)[C@H](C)NC(=O)OCc1ccccc1` has an IC50 [1] of 130 nM.

Work on `CC[C@H](C)[C@@H]1C(=O)O[C@H]1C(=O)N[C@H]1C[C@H]1C[C@@H](Cc1ccc2ccccc2c1)NC(=O)[C@H](C)NC(=O)OCc1ccccc1` yielded an IC50 [1] of 200 nM.

For `C=C[C@H](C[C@@H]1C[C@@H]1NC(=O)[C@@H]1OC(=O)[C@H]1[C@@H](C)CC)NC(=O)CNC(=O)OCc1ccccc1`, the IC50 [1] was 41 nM.

In the case of `CC[C@H](C)[C@@H]1C(=O)O[C@H]1C(=O)N[C@H]1C[C@H]1C[C@@H](CCc1cccc2ccccc12)NC(=O)[C@H](C)NC(=O)OCc1ccccc1`, the IC50 [1] is reported as 63 nM.

For `CC[C@H](C)[C@@H]1C(=O)O[C@H]1C(=O)N[C@H]1C[C@H]1C[C@@H](CCc1ccccc1)NC(=O)c1ccc2ccccc2c1`, the IC50 [1] was 33 nM.

In the case of `CC[C@H](C)[C@@H]1C(=O)O[C@H]1C(=O)N[C@H]1C[C@H]1C[C@@H](CCCc1ccccc1)NC(=O)[C@H](C)NC(=O)OCc1ccccc1`, the IC50 [1] is reported as 35 nM.

For `CC[C@H](C)[C@@H]1C(=O)O[C@H]1C(=O)N[C@H]1C[C@H]1C[C@@H](CCc1ccccc1)NC(=O)[C@H](C)NC(=O)OCc1ccccc1`, the inhibition [11] was “Active”, the Activity (HCT-116 [7]) was “Active” and the “p53 accumulation (active/inactive)” value (HCT-116 [8]) was “Active”. The Activity (HCT-116 [9]) was “Active”, the IC50 (HCT-116 [10]) was 1820 nM and the inhibition [2] was “Active”. The inhibition [3] was “Active” and the IC50 [1] was 5.7 nM.

`CC[C@H](C)[C@@H]1C(=O)O[C@H]1C(=O)N[C@H]1C[C@H]1C[C@@H](CCc1ccccc1)NC(=O)[C@H](C)N` gave a half-life [4] of 600 min.

Work on `C=C[C@H](C[C@@H]1C[C@@H]1NC(=O)[C@@H]1OC(=O)[C@H]1[C@@H](C)CC)NC(=O)[C@H](Cc1c[nH]c2ccccc12)NC(=O)OCc1ccccc1` yielded an IC50 [1] of 28 nM.

Compound `CC[C@H](C)[C@@H]1C(=O)O[C@H]1C(=O)N[C@H]1C[C@H]1C[C@H](NC(=O)[C@H](C)NC(=O)OCc1ccccc1)c1ccccc1` has an IC50 [1] of 90 nM.

`C=C[C@H](C[C@@H]1C[C@@H]1NC(=O)[C@@H]1OC(=O)[C@H]1[C@@H](C)CC)NC(=O)[C@H](C)NC(C)=O` showed an IC50 [1] of 230 nM.

Work on `CC[C@H](C)[C@@H]1C(=O)O[C@H]1C(=O)N[C@H]1C[C@H]1C[C@@H](Cc1ccccc1)NC(=O)[C@H](C)NC(=O)OCc1ccccc1` yielded an IC50 [1] of 14 nM.

For `C=C[C@H](C[C@@H]1C[C@@H]1NC(=O)[C@@H]1OC(=O)[C@H]1[C@@H](C)CC)NC(=O)c1ccccc1`, the IC50 [1] was 130 nM.

For `COc1ccc(C[C@H](NC(=O)[C@H](C)NC(=O)CN2CCOCC2)C(=O)N[C@@H](Cc2ccccc2)C(=O)[C@]2(C)CO2)cc1`, the inhibition [2] was “Active” and the inhibition [3] was “Active”.

With `CC(C)C[C@H](NC(=O)[C@H](CCc1ccccc1)NC(=O)CN1CCOCC1)C(=O)N[C@@H](Cc1ccccc1)C(=O)N[C@@H](CC(C)C)C(=O)[C@@]1(C)CO1` the inhibition [12] was “Active”.

In the case of `C=C[C@H](C[C@@H]1C[C@@H]1NC(=O)[C@@H]1OC(=O)[C@H]1[C@@H](C)CC)NC(=O)[C@H](C)NC(=O)OCc1ccccc1`, the Activity (HCT-116 [9]) is reported as “Active”, the IC50 (HCT-116 [10]) is reported as 910 nM and the IC50 [1] is reported as 49 nM.

In the case of `CC[C@H](C)[C@@H]1C(=O)O[C@H]1C(=O)N[C@H]1C[C@H]1C[C@@H](CCc1ccc2ccccc2c1)NC(=O)[C@H](C)NC(=O)OCc1ccccc1`, the IC50 [1] is reported as 29 nM.

In the case of `CC(C)C[C@H](NC(=O)[C@H](Cc1ccccc1)NC(=O)c1cnccn1)B(O)O` [BORTEZOMIB], the inhibition [11] is reported as “Active”, the Activity (HCT-116 [7]) is reported as “Active” and the “p53 accumulation (active/inactive)” value (HCT-116 [8]) is reported as “Active”. The Activity (HCT-116 [9]) was “Active” and the IC50 (HCT-116 [10]) was 10 nM.

With `C=C[C@H](C[C@@H]1C[C@@H]1NC(=O)[C@@H]1OC(=O)[C@H]1[C@@H](C)CC)NC(=O)[C@H](C)N` the IC50 [1] was 300 nM.
